Experimental data: ChEMBL document CHEMBL1133534, “1,3-Diaryl-4,5,6,7-tetrahydro-2H-isoindole derivatives: a new series of potent and selective COX-2 inhibitors in which a sulfonyl group is not a structural requisite” (J Med Chem, 2000)
pIC50: −log10 of the molar value. Activity calls are given as the source filed them. No cut-off for these calls is given here.

Assays:
[1] = biological target: T1, Prostaglandin G/H synthase 1 (Mus musculus, UniProt P22437); assay: Inhibition against prostaglandin G/H synthase 1 from mouse resident macrophages
T1 sequence (P22437 whole entry): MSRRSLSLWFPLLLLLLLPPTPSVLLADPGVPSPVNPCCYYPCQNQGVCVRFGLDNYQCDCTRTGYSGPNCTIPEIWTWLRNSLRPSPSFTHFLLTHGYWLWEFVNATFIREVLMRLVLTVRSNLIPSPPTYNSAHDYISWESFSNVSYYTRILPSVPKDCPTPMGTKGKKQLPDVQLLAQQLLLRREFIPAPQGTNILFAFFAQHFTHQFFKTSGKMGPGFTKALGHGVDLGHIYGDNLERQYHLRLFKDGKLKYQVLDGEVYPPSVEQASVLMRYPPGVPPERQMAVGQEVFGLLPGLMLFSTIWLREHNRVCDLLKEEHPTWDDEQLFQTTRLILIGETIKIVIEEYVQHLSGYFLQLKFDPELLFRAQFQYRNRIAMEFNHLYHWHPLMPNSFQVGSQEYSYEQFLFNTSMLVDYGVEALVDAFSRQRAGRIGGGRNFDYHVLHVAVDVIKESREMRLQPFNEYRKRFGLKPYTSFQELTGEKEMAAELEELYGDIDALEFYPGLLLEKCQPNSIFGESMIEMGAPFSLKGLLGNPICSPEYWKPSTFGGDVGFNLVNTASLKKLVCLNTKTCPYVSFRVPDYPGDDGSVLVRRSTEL

[2] = biological target: T2, Prostaglandin G/H synthase 2 (Mus musculus, UniProt Q05769); assay: Inhibition against prostaglandin G/H synthase 2 from mouse resident macrophages
T2 sequence (Q05769 whole entry): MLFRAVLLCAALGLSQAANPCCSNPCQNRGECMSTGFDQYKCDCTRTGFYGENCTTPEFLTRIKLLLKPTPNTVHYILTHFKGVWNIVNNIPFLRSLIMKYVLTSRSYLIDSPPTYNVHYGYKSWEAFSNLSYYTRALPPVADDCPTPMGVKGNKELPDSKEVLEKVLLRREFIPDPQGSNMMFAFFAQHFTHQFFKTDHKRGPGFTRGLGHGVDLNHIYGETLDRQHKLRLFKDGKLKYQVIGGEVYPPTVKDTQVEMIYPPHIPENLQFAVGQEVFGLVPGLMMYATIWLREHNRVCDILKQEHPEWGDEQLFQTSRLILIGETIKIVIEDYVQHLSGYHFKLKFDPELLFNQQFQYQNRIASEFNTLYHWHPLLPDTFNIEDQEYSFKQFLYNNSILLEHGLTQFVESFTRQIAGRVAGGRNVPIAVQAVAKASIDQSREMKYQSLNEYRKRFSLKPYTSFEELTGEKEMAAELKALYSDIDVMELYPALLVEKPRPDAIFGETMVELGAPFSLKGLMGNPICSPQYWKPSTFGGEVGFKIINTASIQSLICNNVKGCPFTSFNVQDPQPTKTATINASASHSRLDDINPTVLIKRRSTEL

Mus musculus [3] = organism: Mus musculus; assay: Compound was evaluated for its effective dose to inhibit exudate PGE-2; In active
Summary of the method: (§1)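 Mice given compound or vehicle orally 18 h after air-pouch induction; 1 h later 500 µL sterile 1% carrageenan injected into pouch; sacrifice 5 h after carrageenan. Pouch lavaged with 2 mL heparinized HBSS, kept on ice, PGE2 measured by EIA after solid-phase extraction. ED50 from 3 or 4 dose points, at least 8 mice/group.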

Mus musculus [4] = organism: Mus musculus; assay: (§2) Compound was evaluated for its effective dose to inhibit exudate PGE-2; summary of the method: as §1
Mus musculus [5] = organism: Mus musculus; assay: (§3) Compound was evaluated for its effective dose to inhibit gastric PGE-2; assay type: tissue-based; settings: Stomach
Summary of the method: (§4)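 Mice with air pouches (18 h old) were dosed orally with compound or vehicle. After 1 h, 500 µL sterile 1% carrageenan was injected into the pouch, and mice were killed 5 h later. Pouch lavage (heparinized HBSS) was cooled on ice, and PGE2 was measured by EIA after solid-phase extraction. Excised stomachs were rinsed and incubated 15 min in PBS, and supernatant PGE2 was measured by EIA. ED50 from 3 or 4 doses, at least 8 mice/group.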

[6] = Gastric toxicity of the compound.
Summary of the method: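 Male Swiss mice, fasted overnight with water, were dosed orally at 400 mg/kg or given vehicle, and killed by cervical dislocation 5 h later. The stomach was opened and mucosal damage scored blind from 0 (normal) to 5 (perforation). Mean ± SEM, 8 animals/group.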

[7] = biological target: Prostaglandin G/H synthase 1 (Homo sapiens, UniProt P23219); assay: Tested in vitro for inhibition against Prostaglandin G/H synthase 1 in human blood
Prostaglandin G/H synthase 1 (Homo sapiens, UniProt P23219), sequence (P23219 whole entry): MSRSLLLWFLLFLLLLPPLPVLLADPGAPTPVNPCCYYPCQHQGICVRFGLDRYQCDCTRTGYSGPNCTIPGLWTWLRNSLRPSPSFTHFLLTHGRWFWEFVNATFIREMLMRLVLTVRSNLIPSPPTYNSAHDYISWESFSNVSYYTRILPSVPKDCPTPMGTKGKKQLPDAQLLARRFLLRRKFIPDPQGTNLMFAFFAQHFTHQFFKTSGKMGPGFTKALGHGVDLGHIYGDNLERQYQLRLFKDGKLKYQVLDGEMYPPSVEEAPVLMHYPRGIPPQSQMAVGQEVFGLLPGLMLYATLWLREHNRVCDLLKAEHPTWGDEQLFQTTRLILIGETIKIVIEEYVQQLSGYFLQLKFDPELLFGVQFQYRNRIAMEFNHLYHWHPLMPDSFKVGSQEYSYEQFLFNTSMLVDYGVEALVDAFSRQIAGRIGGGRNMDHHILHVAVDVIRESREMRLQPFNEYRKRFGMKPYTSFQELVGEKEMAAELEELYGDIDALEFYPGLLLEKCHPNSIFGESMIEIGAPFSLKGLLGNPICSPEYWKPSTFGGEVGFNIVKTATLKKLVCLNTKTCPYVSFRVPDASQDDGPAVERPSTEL

Rattus norvegicus [8] = assay: Effective dose for inhibition of edema after oral administration (95% confidence limits); assay type: functional
Summary of the method: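 Adjuvant-induced arthritis in female Lewis rats, with oral dosing. Edema of the noninjected paw was read at day 21, 10 rats/group. ED50 was estimated by linear regression with 95% confidence limits.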

[9] = biological target: T3, Prostaglandin G/H synthase 2 (Homo sapiens, UniProt P35354)
T3 sequence (P35354 whole entry): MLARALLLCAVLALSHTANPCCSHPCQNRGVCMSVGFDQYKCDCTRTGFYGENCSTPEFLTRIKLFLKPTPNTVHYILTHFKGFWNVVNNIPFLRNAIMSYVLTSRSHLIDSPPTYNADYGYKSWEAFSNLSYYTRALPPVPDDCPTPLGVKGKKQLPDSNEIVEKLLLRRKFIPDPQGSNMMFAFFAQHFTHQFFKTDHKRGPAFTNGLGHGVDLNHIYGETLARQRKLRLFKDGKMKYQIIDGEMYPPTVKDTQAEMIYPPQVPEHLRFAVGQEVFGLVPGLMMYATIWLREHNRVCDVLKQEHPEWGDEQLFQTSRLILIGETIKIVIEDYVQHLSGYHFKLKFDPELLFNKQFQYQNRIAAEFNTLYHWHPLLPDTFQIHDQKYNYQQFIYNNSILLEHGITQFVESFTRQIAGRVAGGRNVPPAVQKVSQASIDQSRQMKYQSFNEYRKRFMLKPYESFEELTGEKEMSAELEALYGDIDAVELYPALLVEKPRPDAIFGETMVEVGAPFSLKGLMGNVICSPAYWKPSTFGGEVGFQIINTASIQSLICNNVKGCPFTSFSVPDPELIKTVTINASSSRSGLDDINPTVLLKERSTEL

Rattus norvegicus [10] = assay: Inhibition of edema after oral administration at 2 mg/kg, twice daily; assay type: functional
Summary of the method: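 Adjuvant-induced arthritis in female Lewis rats. Compound was given orally at 2 mg/kg twice daily, and noninjected paw edema inhibition was read at day 21, 10 rats/group.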

Rattus norvegicus [11] = assay: Inhibition of edema after oral administration at 2 mg/kg/day; assay type: functional
Summary of the method: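 Adjuvant-induced arthritis in female Lewis rats. Compound was given orally at 2 mg/kg/day, and noninjected paw edema inhibition was read at day 21, 10 rats/group.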

[12] = as §2; assay type: functional; settings: Mus musculus; summary of the method: as §1
Rattus norvegicus [13] = assay: Effective dose for inhibition of edema of the non injected paw in rat
[14] = as §3; assay type: functional; settings: Mus musculus, Stomach; summary of the method: as §4

SMILES | pIC50 [1] | pIC50 [2] | other results
c1ccc(-c2cc3n(c2-c2ccccc2)CCC3)cc1 | > 6.00 | 8.00 | –
Clc1cc2c(cc1Cl)C(c1ccccc1)NC2c1ccccc1 (centres undefined) | – | < 7.00 | –
Fc1ccc(-c2[nH]c(-c3ccc(F)cc3)c3c2C2CCC3CC2)cc1 | 6.64 | 9.22 | Gastric score [6]: 0.3; ED50 (Mus musculus [4]): 3.5 mg/kg; ED50 (Mus musculus [5]): > 20 mg/kg; pIC50 [7]: 4.52; ED50 (Rattus norvegicus [8]): 0.15 mg/kg/day; pIC50 [9]: 9.92
C1=CC2CCC1c1c(-c3ccccc3)[nH]c(-c3ccccc3)c12 | < 6.00 | 7.45 | –
CC1=C(C)Cc2c(c(-c3ccccc3)n(C)c2-c2ccccc2)C1 | – | < 6.00 | –
c1ccc([C@H]2N[C@H](c3ccccc3)c3ccccc32)cc1 | < 5.60 | – | ED50 (Mus musculus [4]): 100 mg/kg; ED50 (Mus musculus [5]): 100 mg/kg
c1ccc(-c2cn3c(c2-c2ccccc2)CCC3)cc1 | 5.60 | 7.54 | –
c1ccc(CN2Cc3c(-c4ccccc4)[nH]c(-c4ccccc4)c3C2)cc1 | – | < 7.00 | –
c1cn(-c2ccc(-c3[nH]c(-c4ccc(-n5ccnc5)cc4)c4c3CCCC4)cc2)cn1 | 6.00 | < 7.00 | –
COc1ccc2c(c1)c(CC(=O)O)c(C)n2C(=O)c1ccc(Cl)cc1 [INDOMETHACIN] | – | – | Gastric score [6]: 2.4
CC(=O)Nc1cc(-c2[nH]c(-c3ccc(F)c(NC(C)=O)c3)c3c2C2CCC3C2)ccc1F | – | < 7.00 | –
c1ccc(C2NC(c3ccccc3)c3ccccc32)cc1 (centres undefined) | < 5.60 | – | –
CS(=O)(=O)Nn1c(-c2ccccc2)c2c(c1-c1ccccc1)CCCC2 | < 6.00 | 6.30 | –
Nn1c(-c2ccccc2)c2c(c1-c1ccccc1)CCCC2 | 6.00 | 8.74 | –
c1ccc(-c2[nH]c(-c3ccccc3)c3c2CCCC3)cc1 | 7.00 | 8.82 | ED50 (Mus musculus [4]): 20 mg/kg; ED50 (Mus musculus [5]): 50 mg/kg
Fc1ccc(-c2[nH]c(-c3ccc(F)cc3)c3c2C2CCC3C2)cc1 | – | – | Gastric score [6]: 0.3; ED50 (Mus musculus [4]): 6.8 mg/kg; ED50 (Mus musculus [5]): > 40 mg/kg; pIC50 [7]: 6.00; ED50 (Rattus norvegicus [8]): 0.35 mg/kg/day; pIC50 [9]: 10.10
c1ccc(-c2[nH]c(-c3ccccc3)c3c2CNC3)cc1 | 6.00 | < 7.00 | –
c1ccc(-c2[nH]c(-c3ccccc3)c3c2CCC3)cc1 | 6.60 | – | ED50 (Mus musculus [4]): 20 mg/kg; ED50 (Mus musculus [5]): 10 mg/kg
O=C(O)Cn1c(-c2ccccc2)c2c(c1-c1ccccc1)CCCC2 | – | < 7.00 | –
CC1Cc2c(-c3ccccc3)[nH]c(-c3ccccc3)c2CC1C (centres undefined) | 6.00 | 8.51 | –
Cc1ccc(-c2cc(C(F)(F)F)nn2-c2ccc(S(N)(=O)=O)cc2)cc1 [CELECOXIB] | – | – | Gastric score [6]: 0.7; ED50 [12]: 10 mg/kg; ED50 (Rattus norvegicus [8]): 0.32 mg/kg/day; ED50 (Rattus norvegicus [13]): 0.37 mg/kg/day; ED50 [14]: > 40 mg/kg
c1ccc(-c2cc(-c3ccccc3)n3c2CCC3)cc1 | > 6.00 | 7.30 | –
Fc1ccc(-c2[nH]c(-c3ccc(-n4ccnc4)cc3)c3c2CCCC3)cc1 | 6.30 | 7.38 | –
CC1=C(C)Cc2c(-c3ccccc3)[nH]c(-c3ccccc3)c2C1 | < 7.00 | 7.84 | –
c1ccc(-c2sc(-c3ccccc3)c3ccccc23)cc1 | 6.00 | 7.96 | –
Cn1c(-c2ccccc2)c2c(c1-c1ccccc1)CCCC2 | – | < 6.00 | –

Further lines, with some results ahead:

pIC50 [1] | pIC50 [2] | SMILES | other results
6.30 | – | Cc1ccc(-c2[nH]c(-c3ccc(C)cc3)c3c2CCCC3)cc1 | IN (Mus musculus [3]): inactive
– | < 5.00 | CS(=O)(=O)c1ccc(-c2[nH]c(-c3ccc(S(C)(=O)=O)cc3)c3c2C2CCC3C2)cc1 | –
6.30 | 6.30 | CSc1ccc(-c2[nH]c(-c3ccc(SC)cc3)c3c2CCCC3)cc1 | –
6.30 | 8.35 | Fc1ccc(-c2[nH]c(-c3ccc(F)cc3)c3c2C2C=CC3C2)cc1 | –
– | < 7.00 | CNc1cc(-c2[nH]c(-c3ccc(F)c(NC)c3)c3c2C2CCC3C2)ccc1F | –
6.60 | 8.80 | c1ccc(-c2[nH]c(-c3ccccc3)c3c2C2CCC3CC2)cc1 | ED50 (Mus musculus [4]): > 40 mg/kg; ED50 (Mus musculus [5]): > 40 mg/kg
7.00 | 8.59 | c1ccc(-c2[nH]c(-c3ccccc3)c3c2C2CCC3C2)cc1 | Gastric score [6]: 0.3; ED50 (Mus musculus [4]): 20 mg/kg; ED50 (Mus musculus [5]): 80 mg/kg
7.00 | 8.54 | Fc1ccc(-c2[nH]c(-c3ccc(F)cc3)c3c2CCC3)cc1 | Gastric score [6]: 0.7; ED50 (Mus musculus [4]): 20 mg/kg; ED50 (Mus musculus [5]): > 80 mg/kg; inhibition in vivo at 2 mg/kg (Rattus norvegicus [10]): 14%
< 5.30 | 8.30 | Clc1ccc(-c2[nH]c(-c3ccc(Cl)cc3)c3c2CCCC3)cc1 | ED50 (Mus musculus [4]): 20 mg/kg; ED50 (Mus musculus [5]): > 80 mg/kg
6.00 | 7.67 | COc1ccc(-c2[nH]c(-c3ccc(OC)cc3)c3c2CCCC3)cc1 | –
– | < 7.00 | c1cc(-c2[nH]c(-c3ccncc3)c3c2C2CCC3C2)ccn1 | –
< 5.30 | 6.15 | CS(=O)(=O)c1ccc(-c2[nH]c(-c3ccc(F)cc3)c3c2C2CCC3C2)cc1 (centres undefined) | –
7.00 | 8.77 | Fc1ccc(-c2[nH]c(-c3ccc(F)cc3)c3c2CCCC3)cc1 | ED50 (Mus musculus [4]): 20 mg/kg; ED50 (Mus musculus [5]): 50 mg/kg; inhibition in vivo at 2 mg/kg/day (Rattus norvegicus [11]): 15%
– | < 7.00 | Fc1ccc(C2NC(c3ccc(F)cc3)c3ccccc32)cc1 (centres undefined) | –
